The text below walks through data of ChEMBL document CHEMBL4350960, “Structural Basis for E. coli Penicillin Binding Protein (PBP) 2 Inhibition, a Platform for Drug Design” (J Med Chem, 2019).

Molecules are shown by their SMILES. Converted amounts (≈) assume the structure as drawn. The source made the active and inactive calls. The calls are words filed in the database; no cut-off is given here. A value given as a limit tells only on which side of the number the result lay.

Test [1] concerns Bacteria. Kind of test: Inhibition of bacterial beta-lactamase SHV-1.
Test [2] deals with Penicillin-binding protein 1A (Pseudomonas aeruginosa PAO1) (UniProt Q07806). Kind of test: Inhibition of Pseudomonas aeruginosa PBP1a up to 200 uM.
Penicillin-binding protein 1A (Pseudomonas aeruginosa PAO1), sequence (Q07806 whole entry): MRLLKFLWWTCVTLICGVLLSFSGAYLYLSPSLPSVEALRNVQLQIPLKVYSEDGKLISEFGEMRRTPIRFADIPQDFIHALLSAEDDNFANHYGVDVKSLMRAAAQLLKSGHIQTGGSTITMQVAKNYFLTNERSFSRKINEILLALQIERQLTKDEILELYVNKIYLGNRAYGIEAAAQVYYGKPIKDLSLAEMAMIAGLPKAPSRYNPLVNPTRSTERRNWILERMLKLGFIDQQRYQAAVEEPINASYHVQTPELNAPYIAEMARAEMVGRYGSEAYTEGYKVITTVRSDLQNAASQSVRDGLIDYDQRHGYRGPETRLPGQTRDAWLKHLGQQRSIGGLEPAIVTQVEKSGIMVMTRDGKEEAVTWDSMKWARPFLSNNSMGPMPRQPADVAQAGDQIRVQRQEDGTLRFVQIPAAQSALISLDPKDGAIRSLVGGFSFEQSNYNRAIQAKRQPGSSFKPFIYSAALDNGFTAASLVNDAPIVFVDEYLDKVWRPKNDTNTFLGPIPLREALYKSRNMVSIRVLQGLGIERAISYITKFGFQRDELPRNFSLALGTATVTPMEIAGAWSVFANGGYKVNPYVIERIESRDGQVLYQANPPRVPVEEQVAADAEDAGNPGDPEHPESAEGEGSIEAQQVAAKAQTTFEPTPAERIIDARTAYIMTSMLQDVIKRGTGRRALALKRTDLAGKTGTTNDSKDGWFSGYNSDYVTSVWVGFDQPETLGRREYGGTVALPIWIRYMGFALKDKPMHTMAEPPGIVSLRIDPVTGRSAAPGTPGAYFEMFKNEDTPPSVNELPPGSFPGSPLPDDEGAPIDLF
Test [3] concerns Pseudomonas aeruginosa. Kind of test: Antibacterial activity against Pseudomonas aeruginosa clinical isolates measured after 16 to 20 hrs by broth microdilution method. The format is functional. The method in brief:
(§1)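 Broth microdilution MICs following CLSI M7-A7, run against genotyped carbapenem-resistant E. coli and P. aeruginosa strains.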

The test system of test [4] is Escherichia coli. Kind of test: Antibacterial activity against Escherichia coli UFR39 measured after 16 to 20 hrs by broth microdilution method. The format is functional. In a few lines:
as §1

Test [5] relates to Bacteria. The test can be described thus: Inhibition of bacterial CMY-37.
For test [6], the target named is Beta-lactamase TEM (Bacteria) (UniProt P62593). The test can be described thus: Inhibition of bacterial beta-lactamase TEM-1.
Beta-lactamase TEM (Bacteria), sequence (P62593 whole entry): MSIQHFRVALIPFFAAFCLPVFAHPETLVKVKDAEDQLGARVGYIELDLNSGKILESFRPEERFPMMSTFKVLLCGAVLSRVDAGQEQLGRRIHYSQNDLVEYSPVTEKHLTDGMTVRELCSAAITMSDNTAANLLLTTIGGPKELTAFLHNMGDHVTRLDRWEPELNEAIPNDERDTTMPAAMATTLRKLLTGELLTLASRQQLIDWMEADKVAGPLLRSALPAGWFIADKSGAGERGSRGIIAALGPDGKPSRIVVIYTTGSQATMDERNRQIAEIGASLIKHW
The test system of test [7] is Escherichia coli. Kind of test: Inhibition of Escherichia coli PBP3.
For test [8], the system named is Bacteria. Kind of test: Inhibition of bacterial beta-lactamase KPC-2.
Test [9] has as its system Bacteria. The test can be described thus: Inhibition of bacterial OXA-48.
In test [10] the test system is Bacteria. The test can be described thus: Inhibition of bacterial beta-lactamase CTX-M-15.
Test [11] has as its target T1, Penicillin-binding protein 1B (Escherichia coli K-12) (UniProt P02919).
T1 sequence (whole entry): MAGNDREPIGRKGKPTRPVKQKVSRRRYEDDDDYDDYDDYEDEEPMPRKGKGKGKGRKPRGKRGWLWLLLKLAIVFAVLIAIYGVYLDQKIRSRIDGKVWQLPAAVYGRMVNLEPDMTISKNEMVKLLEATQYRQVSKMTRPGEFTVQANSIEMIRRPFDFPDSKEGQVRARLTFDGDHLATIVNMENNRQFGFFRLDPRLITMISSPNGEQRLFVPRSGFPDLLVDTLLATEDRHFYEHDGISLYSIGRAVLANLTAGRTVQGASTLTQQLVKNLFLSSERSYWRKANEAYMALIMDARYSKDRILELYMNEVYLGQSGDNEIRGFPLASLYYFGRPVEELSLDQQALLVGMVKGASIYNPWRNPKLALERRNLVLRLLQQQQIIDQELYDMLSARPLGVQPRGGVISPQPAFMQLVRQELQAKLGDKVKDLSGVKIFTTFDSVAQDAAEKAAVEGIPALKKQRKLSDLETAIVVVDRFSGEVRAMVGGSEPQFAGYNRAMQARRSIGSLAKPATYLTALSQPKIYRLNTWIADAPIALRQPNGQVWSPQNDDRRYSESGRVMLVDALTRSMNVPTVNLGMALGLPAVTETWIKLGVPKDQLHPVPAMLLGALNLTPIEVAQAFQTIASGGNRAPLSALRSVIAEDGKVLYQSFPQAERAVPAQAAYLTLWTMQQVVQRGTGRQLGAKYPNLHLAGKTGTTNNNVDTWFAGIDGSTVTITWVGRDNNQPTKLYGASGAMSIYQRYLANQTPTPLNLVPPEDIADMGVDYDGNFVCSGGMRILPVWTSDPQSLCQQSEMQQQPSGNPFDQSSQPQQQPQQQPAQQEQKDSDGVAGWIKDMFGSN
The test can be described thus: Inhibition of Escherichia coli PBP1b.

In test [12] the test system is Escherichia coli. The test can be described thus: Inhibition of Escherichia coli PBP3 up to 200 uM.
Test [13] addresses Penicillin-binding protein 3 (Pseudomonas aeruginosa) (UniProt Q51504). The test can be described thus: Inhibition of Pseudomonas aeruginosa PBP3 up to 200 uM.
Test [14] has as its target T1, Penicillin-binding protein 1B (Escherichia coli K-12). Kind of test: Inhibition of Escherichia coli PBP1b up to 200 uM.
In test [15] the target is T2, Penicillin-binding protein 1B (Pseudomonas aeruginosa) (UniProt Q9X6W0).
T2 sequence (whole entry): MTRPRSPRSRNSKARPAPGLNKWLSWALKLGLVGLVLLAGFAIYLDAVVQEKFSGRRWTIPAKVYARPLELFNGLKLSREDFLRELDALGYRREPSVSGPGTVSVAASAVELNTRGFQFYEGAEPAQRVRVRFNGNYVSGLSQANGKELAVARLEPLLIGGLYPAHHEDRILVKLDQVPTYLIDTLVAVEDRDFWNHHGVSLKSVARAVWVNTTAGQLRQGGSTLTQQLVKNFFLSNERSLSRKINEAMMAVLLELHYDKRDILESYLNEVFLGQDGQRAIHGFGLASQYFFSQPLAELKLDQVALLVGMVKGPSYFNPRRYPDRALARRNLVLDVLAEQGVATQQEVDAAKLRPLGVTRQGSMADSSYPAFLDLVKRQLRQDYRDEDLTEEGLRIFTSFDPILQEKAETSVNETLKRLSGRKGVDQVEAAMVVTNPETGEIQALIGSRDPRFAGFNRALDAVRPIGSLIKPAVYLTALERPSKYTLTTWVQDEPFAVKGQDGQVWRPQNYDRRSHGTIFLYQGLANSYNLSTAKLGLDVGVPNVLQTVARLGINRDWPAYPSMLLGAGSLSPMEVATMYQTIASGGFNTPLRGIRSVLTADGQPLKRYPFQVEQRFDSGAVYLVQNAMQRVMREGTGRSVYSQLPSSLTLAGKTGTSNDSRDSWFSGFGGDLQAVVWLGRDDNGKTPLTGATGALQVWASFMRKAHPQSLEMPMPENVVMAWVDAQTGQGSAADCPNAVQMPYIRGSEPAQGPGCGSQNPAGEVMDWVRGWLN
Kind of test: Inhibition of Pseudomonas aeruginosa PBP1b up to 200 uM.

Test [16] deals with Escherichia coli. Kind of test: Antibacterial activity against Escherichia coli clinical isolates measured after 16 to 20 hrs by broth microdilution method. It is filed as functional. The method in brief: as §1
For test [17], the system named is Enterobacter cloacae. The test can be described thus: Inhibition of Enterobacter cloacae P99 AmpC.

Penicillin-binding protein 3 (Pseudomonas aeruginosa), sequence (Q51504 as listed by the source): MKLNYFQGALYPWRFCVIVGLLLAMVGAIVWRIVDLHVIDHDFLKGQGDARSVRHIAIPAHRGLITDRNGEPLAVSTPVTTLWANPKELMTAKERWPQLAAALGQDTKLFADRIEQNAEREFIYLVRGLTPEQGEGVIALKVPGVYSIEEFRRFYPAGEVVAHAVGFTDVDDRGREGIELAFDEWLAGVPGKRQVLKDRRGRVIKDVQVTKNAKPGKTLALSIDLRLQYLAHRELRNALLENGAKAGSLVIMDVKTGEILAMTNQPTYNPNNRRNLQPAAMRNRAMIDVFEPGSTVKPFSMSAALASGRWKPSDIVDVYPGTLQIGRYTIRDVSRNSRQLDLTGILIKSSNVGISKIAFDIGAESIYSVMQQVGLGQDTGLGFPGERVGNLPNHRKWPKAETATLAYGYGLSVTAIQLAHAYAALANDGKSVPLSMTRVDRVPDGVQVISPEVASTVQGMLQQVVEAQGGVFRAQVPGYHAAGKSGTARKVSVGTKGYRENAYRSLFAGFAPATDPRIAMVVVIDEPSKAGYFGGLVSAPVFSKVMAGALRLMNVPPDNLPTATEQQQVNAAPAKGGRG

Usually MIC50 stands for an inhibitory concentration at the 50% level, which refers to growth in some studies and to a panel of isolates in others. The MIC90 is the lowest concentration that inhibits either 90% of growth or 90% of the strains tested, depending on the study. Low values mean greater potency, high ones weaker potency. The MIC is the lowest concentration that inhibits growth of the organism. High values mean weaker potency, low ones greater potency. As for `NC[C@@H]1C=C(c2cnco2)[C@@H]2CN1C(=O)N2OS(=O)(=O)O` (relative stereo), the inhibition result in test [1], in test [5], in test [6], in test [8], in [9] and in test [10] was “Active” in each case. Also, the inhibition entry in [17] is “Active”. Moreover, the inhibition result in test [2], in [7], in [11], in test [12], in test [13] and in test [14] was “inactive” in each case. Also, the inhibition result in test [15] is “inactive”. The MIC50 in test [3] was found to be 1 µg/mL (≈ 3.16 µM); in test [16] it was 0.031 µg/mL (≈ 0.098 µM). Moreover, the MIC90 in [3] is 16 µg/mL (≈ 50.6 µM); in test [16] it was more than 32 µg/mL. Besides, in test [4], the MIC is 0.016 µg/mL (≈ 0.0506 µM).
